Measurements: EPA's CvTdb concentration-time database

Assays:
Rat [1] = assay: concentration in plasma after dosing; details: 0.75 h; dosed: 2-Methyltetrahydrofuran; 40 mg/kg; iv; Male; Harlan Sprague Dawley
Rat [2] = assay: concentration in plasma after dosing; details: 2 h; dosed: 2-Methyltetrahydrofuran; 40 mg/kg; iv; Female; Harlan Sprague Dawley
Rat [3] = assay: concentration in brain after dosing; details: 0.75 h; dosed: 2-Methyltetrahydrofuran; 40 mg/kg; iv; Male; Harlan Sprague Dawley
Rat [4] = assay: concentration in plasma after dosing; details: 0.5 h; dosed: 2-Methyltetrahydrofuran; 40 mg/kg; iv; Male; Harlan Sprague Dawley
Rat [5] = assay: concentration in brain after dosing; details: 1.5 h; dosed: 2-Methyltetrahydrofuran; 40 mg/kg; iv; Male; Harlan Sprague Dawley
Rat [6] = assay: concentration in plasma after dosing; details: dosed: 678-39-7, 12 mg/kg, iv, Male, F344
Rat [7] = assay: concentration in brain after dosing; details: 6 h; dosed: Fluorotelomer alcohol 8+2; 80 mg/kg; oral; Female; Harlan Sprague Dawley
Rat [8] = assay: concentration in plasma after dosing; details: dosed: 678-39-7, 40 mg/kg, iv, Male, F344
Rat [9] = assay: concentration in brain after dosing; details: 3 h; dosed: Fluorotelomer alcohol 8+2; 80 mg/kg; oral; Female; Harlan Sprague Dawley
Rat [10] = assay: concentration in liver after dosing; details: 3 h; dosed: Perfluorohexanoic Acid; 80 mg/kg; oral; Female; Harlan Sprague Dawley
Rat [11] = assay: concentration in liver after dosing; details: 0.5 h; dosed: Perfluorohexanoic Acid; 80 mg/kg; oral; Female; Harlan Sprague Dawley
Rat [12] = assay: concentration in liver after dosing; details: 6 h; dosed: Perfluorohexanoic Acid; 80 mg/kg; oral; Male; Harlan Sprague Dawley
Rat [13] = assay: concentration in liver after dosing; details: 6 h; dosed: Perfluorohexanoic Acid; 80 mg/kg; oral; Female; Harlan Sprague Dawley
Rat [14] = assay: concentration in plasma after dosing; details: 0.75 h; dosed: Perfluorohexanoic Acid; 80 mg/kg; oral; Male; Harlan Sprague Dawley
Rat [15] = assay: concentration in kidney after dosing; details: 6 h; dosed: Perfluorohexanoic Acid; 80 mg/kg; oral; Male; Harlan Sprague Dawley
human = assay: concentration in blood after dosing; negative times count back from the end of exposure; details: dosed: trichloroethylene, 100 ppm, inhalation, person
Outline: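 Points were largely digitised from plot screenshots with WebPlotDigitizer or otherwise copied from tables, and they remain in the units each source reported. They come from published in vivo toxicokinetic studies and two structured collections. Sampling and analytical methods follow each source and were often not reported.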

Rat [16] = assay: concentration in kidney after dosing; details: 6 h; dosed: Perfluorooctane Sulfonate; 20 mg/kg; oral; Female; F344
Rat [17] = assay: concentration in kidney after dosing; details: 864 h; dosed: Perfluorooctane Sulfonate; 2 mg/kg; oral; Female; Harlan Sprague Dawley
Rat [18] = assay: concentration in kidney after dosing; details: 24 h; dosed: Perfluorooctane Sulfonate; 20 mg/kg; oral; Female; F344
Rat [19] = assay: concentration in liver after dosing; details: 3360 h; dosed: Perfluorooctane Sulfonate; 2 mg/kg; oral; Female; Harlan Sprague Dawley
Rat [20] = assay: concentration in plasma after dosing; details: dosed: Perfluorooctane Sulfonate, 2 mg/kg, iv, Female, F344
Rat [21] = assay: concentration in plasma after dosing; details: dosed: Perfluorooctane Sulfonate, 2 mg/kg, iv, Female, F344; remark: listed apart in the source
Rat [22] = assay: concentration in brain after dosing; details: 6 h; dosed: Perfluorooctane Sulfonate; 20 mg/kg; oral; Female; F344
Rat [23] = assay: concentration in liver after dosing; details: 864 h; dosed: Perfluorooctane Sulfonate; 2 mg/kg; oral; Female; Harlan Sprague Dawley
Rat [24] = assay: concentration in liver after dosing; details: 24 h; dosed: Perfluorooctane Sulfonate; 2 mg/kg; oral; Female; Harlan Sprague Dawley
Rat [25] = assay: concentration in kidney after dosing; details: 864 h; dosed: Perfluorooctane Sulfonate; 2 mg/kg; oral; Female; Harlan Sprague Dawley; remark: listed apart in the source
Rat [26] = assay: concentration in kidney after dosing; details: 1848 h; dosed: Perfluorooctane Sulfonate; 20 mg/kg; oral; Male; Harlan Sprague Dawley
Rat [27] = assay: concentration in liver after dosing; details: 3360 h; dosed: Perfluorooctane Sulfonate; 2 mg/kg; oral; Female; Harlan Sprague Dawley; remark: listed apart in the source
Rat [28] = assay: concentration in brain after dosing; details: 6 h; dosed: Perfluorooctane Sulfonate; 20 mg/kg; oral; Male; Harlan Sprague Dawley
Rat [29] = assay: concentration in plasma after dosing; details: 18 h; dosed: Gemfibrozil; 100 mg/kg; oral; Male; Sprague-Dawley
Rat [30] = assay: concentration in plasma after dosing; details: 4 h; dosed: Gemfibrozil; 100 mg/kg; oral; Male; Sprague-Dawley
Rat [31] = assay: concentration in plasma after dosing; details: 4 h; dosed: Gemfibrozil; 50 mg/kg; oral; Male; Sprague-Dawley
Rat [32] = assay: concentration in plasma after dosing; details: 0.25 h; dosed: Gemfibrozil; 50 mg/kg; oral; Male; Sprague-Dawley

CC1CCCO1 (stereo unspecified) [2-Methyltetrahydrofuran]
Details	concentration in brain [ng/mL]	concentration in plasma [ng/mL]
Rat [1]	–	22000
Rat [2]	–	3580
Rat [3]	15400	–
Rat [4]	–	25100
Rat [5]	8330	–

O=C(O)CCC(F)(F)C(F)(F)C(F)(F)C(F)(F)C(F)(F)C(F)(F)C(F)(F)F [Fluorotelomer acid 7+3]
concentration in plasma [ng/mL]
Details	0.5 h	0.75 h	9 h	12 h
Rat [6]	–	334	–	90
Rat [8]	470	–	2680	–

Details	concentration in brain [ng/g]
Rat [7]	1470
Rat [9]	1580

O=C(O)C(F)(F)C(F)(F)C(F)(F)C(F)(F)C(F)(F)F [Perfluorohexanoic Acid]
Details	concentration in kidney [ng/g]	concentration in liver [ng/g]	concentration in plasma [ng/mL]
Rat [10]	–	8200	–
Rat [11]	–	23800	–
Rat [12]	–	9200	–
Rat [13]	–	6260	–
Rat [14]	–	–	134000
Rat [15]	16900	–	–

ClC=C(Cl)Cl [trichloroethylene]
human
Details	concentration in blood [ng/mL]
0 h, duration: 6 hr	1310
0.2145 h, duration: 4 hr	2070
0.2337 h, duration: 4 hr	1290
0.4864 h, duration: 4 hr	1450
0.9849 h, duration: 4 hr	714
0.9924 h, duration: 4 hr	513
1.967 h, duration: 4 hr	333
1.979 h, duration: 4 hr	268
3.961 h, duration: 4 hr	170
18 h, duration: 6 hr	1100
22 s, duration: 4 hr	1870
24 h, duration: 6 hr	562
29.5 min, duration: 4 hr	851
42 h, duration: 6 hr	1490
48 h, duration: 6 hr	1230
66 h, duration: 6 hr	2060
72 h, duration: 6 hr	1320
90 h, duration: 6 hr	1660
96 h, duration: 6 hr	1370
160 h, duration: 6 hr	921

concentration in blood [ng/mL], human, during exposure
Details	-6 h	-3.502 h	-3.499 h	-3.014 h	-3.003 h	-2.006 h	-1.997 h	-1.011 h	-1.009 h
duration: 4 hr	–	1670	881	1250	2120	2530	1520	1690	2830
duration: 6 hr	11.9	–	–	–	–	–	–	–	–

O=S(=O)([O-])C(F)(F)C(F)(F)C(F)(F)C(F)(F)C(F)(F)C(F)(F)C(F)(F)C(F)(F)F [Perfluorooctane Sulfonate]
Details	concentration in brain [ng/g]	concentration in kidney [ng/g]	concentration in liver [ng/g]
Rat [16]	–	133000	–
Rat [17]	–	1390	–
Rat [18]	–	132000	–
Rat [19]	–	–	2150
Rat [22]	3990	–	–
Rat [23]	–	–	17500
Rat [24]	–	–	23800
Rat [25]	–	3420	–
Rat [26]	–	10200	–
Rat [27]	–	–	3090
Rat [28]	4440	–	–

concentration in plasma [ng/mL]
Details	5 min	6 h	192 h	864 h	1704 h
Rat [20]	–	4560	–	1530	–
Rat [21]	5590	–	4170	–	940

Cc1ccc(C)c(OCCCC(C)(C)C(=O)O)c1 [Gemfibrozil]
Details	concentration in plasma [ng/mL]
Rat [29]	3300
Rat [30]	7120
Rat [31]	2860
Rat [32]	79300
